Reference: ChEMBL document CHEMBL4732088, “Identification and optimization of piperlongumine analogues as potential antioxidant and anti-inflammatory agents via activation of Nrf2” (Eur J Med Chem, 2021)
Active and inactive are the calls of the source. No cut-off for these calls is given here.

How the values were obtained:
[1] = test system: PC-12; assay: Neuroprotective activity against 6-OHDA-induced cell death in rat PC12 cells assessed as cell viability at 20 uM preincubated for 30 mins in presence of brusatol […] and measured after 24 hrs by MTT assay; format: functional, cell-based; settings: time 24.5 hrs
[2] = test system: PC-12; assay: Protection against 6-OHDA-induced apoptosis in rat PC12 cells assessed as viable cells at 5 uM incubated for 24 hrs by annexin V FITC/propidium iodide staining based flow cytometry (reference value: 72.0 %); format: functional; settings: read-out: Activity
[3] = test system: PC-12; assay: Protection against H2O2-induced apoptosis in rat PC12 cells assessed as viable cells at 5 uM incubated for 24 hrs by annexin V FITC/propidium iodide staining based flow cytometry (reference value: 79.3 %); format: functional; settings: read-out: Activity
[4] = test system: PC-12; assay: Prevention of H2O2-induced calcium overload in rat PC12 cells assessed as reduction in intracellular free calcium by measuring mean fluorescence intensity at 10 uM pretreated with compound followed by H2O2 addition measured after 24 hrs by Fluo-3AM based fluorescence assay (reference value: 17791.36%); format: functional
[5] = test system: PC-12; assay: Neuroprotective activity against H2O2-induced cell death in rat PC12 cells at 20 uM preincubated for 30 mins in presence of brusatol followed by H2O2 stimulation and measured after 24 hrs by MTT assay; format: functional, cell-based; settings: time 24.5 hrs
Method in brief: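 PC12 cells incubated 30 min with compound (20 μM) plus brusatol (10 nM) or ZnPP (10 nM), then insult for 24 h (H₂O₂ stated as 150 μM); viability by MTT.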

[6] = test system: PC-12; assay: Protection against 6-OHDA-induced apoptosis in rat PC12 cells assessed as late apoptotic cells at 20 uM incubated for 24 hrs by annexin V FITC/propidium iodide staining based flow cytometry (reference value: 7.6 %); format: functional
[7] = target: T1, Nuclear factor erythroid 2-related factor 2 (Rattus norvegicus) (UniProt O54968); assay: Induction of Nrf2 translocation from cytoplasm to nucleus in rat PC12 cells at 20 uM after 6 hrs by Western blot analysis; format: cell-based; settings: PC-12, filed as activator
T1 sequence (whole entry): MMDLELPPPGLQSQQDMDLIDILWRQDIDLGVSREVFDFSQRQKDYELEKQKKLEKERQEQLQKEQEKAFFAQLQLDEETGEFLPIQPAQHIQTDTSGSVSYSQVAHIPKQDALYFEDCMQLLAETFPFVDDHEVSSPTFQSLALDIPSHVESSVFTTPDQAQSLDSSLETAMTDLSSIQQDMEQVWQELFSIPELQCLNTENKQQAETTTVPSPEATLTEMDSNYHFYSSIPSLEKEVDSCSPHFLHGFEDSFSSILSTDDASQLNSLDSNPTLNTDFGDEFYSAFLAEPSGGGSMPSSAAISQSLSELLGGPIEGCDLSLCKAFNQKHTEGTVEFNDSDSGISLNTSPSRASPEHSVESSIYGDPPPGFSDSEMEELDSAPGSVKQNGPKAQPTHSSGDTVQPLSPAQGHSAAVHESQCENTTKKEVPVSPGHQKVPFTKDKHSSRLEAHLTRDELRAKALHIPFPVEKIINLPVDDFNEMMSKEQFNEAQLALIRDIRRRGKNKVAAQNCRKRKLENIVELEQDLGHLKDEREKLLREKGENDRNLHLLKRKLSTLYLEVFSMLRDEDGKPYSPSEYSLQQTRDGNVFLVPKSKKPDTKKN
Method in brief: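 PC12 cells given compound; nuclear and cytoplasmic fractions probed for Nrf2 by Western blot across a time course up to and beyond 6 h.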

[8] = test system: PC-12; assay: Protection against H2O2-induced oxidative damage in rat PC12 cells assessed as intracellular ROS level by measuring mean fluorescence intensity at 20 uM pretreated with compound followed by H2O2 stimulation by DCFH-DA staining based flow cytometry (reference value: 233032.55); format: functional
[9] = target: T1, Nuclear factor erythroid 2-related factor 2 (Rattus norvegicus); assay: Activation of Nrf2 in rat PC12 cells assessed as increase in HO-1 protein level after 24 hrs by Western blot analysis; format: cell-based; settings: PC-12, filed as activator, dose 5-20 µM
Method in brief: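 PC12 cells treated with compound for 24 h at rising concentrations; NQO1, HO-1, TrxR1, GCLM, GCLC protein detected by Western blot.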

[10] = target: T2, Nuclear factor erythroid 2-related factor 2 (Mus musculus) (UniProt Q60795); assay: Activation of Nrf2 in mouse BV2 cells assessed as upregulation of GCLM protein expression after 24 hrs by Western blot analysis; format: cell-based; settings: BV-2, filed as activator, dose 5-20 µM
T2 sequence (whole entry): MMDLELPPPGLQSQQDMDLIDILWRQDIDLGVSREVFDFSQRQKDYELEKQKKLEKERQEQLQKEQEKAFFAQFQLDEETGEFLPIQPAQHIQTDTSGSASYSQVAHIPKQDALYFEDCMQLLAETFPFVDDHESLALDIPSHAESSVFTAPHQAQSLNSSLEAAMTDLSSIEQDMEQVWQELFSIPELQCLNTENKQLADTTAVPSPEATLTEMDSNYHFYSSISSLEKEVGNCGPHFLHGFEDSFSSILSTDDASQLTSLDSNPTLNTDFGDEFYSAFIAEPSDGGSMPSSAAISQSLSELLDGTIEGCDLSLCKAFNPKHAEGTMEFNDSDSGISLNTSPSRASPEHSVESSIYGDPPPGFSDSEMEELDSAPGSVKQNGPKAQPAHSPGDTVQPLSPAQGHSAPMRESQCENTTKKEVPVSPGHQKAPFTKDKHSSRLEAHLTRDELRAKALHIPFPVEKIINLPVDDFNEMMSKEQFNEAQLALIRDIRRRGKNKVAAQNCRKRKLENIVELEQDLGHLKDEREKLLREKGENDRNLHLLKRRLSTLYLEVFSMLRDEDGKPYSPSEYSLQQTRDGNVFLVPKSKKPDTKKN
Method in brief: (§1)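 BV2 microglia exposed to compound for 24 h over a concentration series; Nrf2, NQO1, HO-1, TrxR1, GCLM and GCLC protein levels read by Western blot.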

[11] = test system: PC-12; assay: Protection against 6-OHDA-induced apoptosis in rat PC12 cells assessed as late apoptotic cells at 5 uM incubated for 24 hrs by annexin V FITC/propidium iodide staining based flow cytometry (reference value: 7.6 %); format: functional
[12] = test system: BV-2; assay: Antiinflammatory activity in mouse BV2 cells transfected with Nrf2 siRNA assessed as reduction in LPS-induced NO production at 20 uM pretreated with compound followed by LPS stimulation for 18 hrs
[13] = test system: PC-12; assay: Protection against 6-OHDA-induced oxidative damage in rat PC12 cells assessed as intracellular ROS level by measuring mean fluorescence intensity at 5 uM pretreated with compound followed by 6-OHDA stimulation by DCFH-DA staining based flow cytometry (reference value: 26327.34); format: functional
[14] = target: T2, Nuclear factor erythroid 2-related factor 2 (Mus musculus); assay: Activation of Nrf2 in mouse BV2 cells assessed as upregulation of TrxR1 protein expression after 24 hrs by Western blot analysis; format: cell-based; settings: BV-2, filed as activator, dose 5-20 µM; method in brief: as §1
[15] = test system: PC-12; assay: Cytoprotective activity against 6-OHDA-induced neurotoxicity in rat PC12 cells assessed as reduction in LDH release at 5 to 20 uM preincubated for 24 hrs followed by 6-OHDA treatment by LDH assay; format: functional, cell-based; settings: dose 5-20 µM
Method in brief: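 PC12 cells pretreated with compound (5, 10, 20 μM) for 24 h, then H₂O₂ or 6-OHDA; membrane damage read as LDH leakage; mean ± SD of three independent experiments.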

CCN(C)C(=O)N1CCN(C(=O)/C=C/c2ccc(F)cc2)C1=O
Activity [1]: inactive | viability at 5 µM [2]: 81.5% | viability at 5 µM [3]: 84.1% | Flu intensity [4]: 7793.41 | Activity [5]: inactive | Activity [6]: 5% | Activity [7]: Active | Flu intensity [8]: 130822.7 | Activity [9]: Dose-dependent effect | Activity [10]: Dose-dependent effect | Activity [11]: 6.4% | Activity [12]: inactive | Flu intensity [13]: 18168.07 | Activity [14]: Dose-dependent effect | Activity [15]: Active
